Assay results as given in ChEMBL document CHEMBL2057138, “Design and synthesis of marine fungal phthalide derivatives as PPAR-γ agonists” (Bioorg Med Chem, 2012).
Activity calls are given as the source filed them. No cut-off for these calls is given here.

These compounds were tested against Peroxisome proliferator-activated receptor gamma (Homo sapiens) (UniProt P37231) (assay: Agonist activity at PPARgamma in rat Ac2F cells assessed as luciferase activity at 0.1 to 10 uM after 6 hrs by reporter gene assay).

Compound	Activity
CCCCCCCCC1OC(=O)c2cccc(O)c21 (stereo not given)	Active
CCCCCCCCC1OC(=O)c2c(O)cccc21 (racemic)	Active

These compounds were tested against Peroxisome proliferator-activated receptor gamma (Homo sapiens) (UniProt P37231) (assay: Agonist activity at PPARgamma in rat Ac2F cells assessed as luciferase activity after 6 hrs by reporter gene assay).

Compound	Activity
CCCCCCCCC1OC(=O)c2c(O)cccc21 (racemic)	Dose-dependent effect

The compounds below were run against T1, Peroxisome proliferator-activated receptor gamma (Homo sapiens) (UniProt P37231) (assay: Binding affinity to GST-tagged PPARgamma LBD at 50 uM after 4 hrs by TR-FRET competitive binding assay).
T1 sequence (whole entry): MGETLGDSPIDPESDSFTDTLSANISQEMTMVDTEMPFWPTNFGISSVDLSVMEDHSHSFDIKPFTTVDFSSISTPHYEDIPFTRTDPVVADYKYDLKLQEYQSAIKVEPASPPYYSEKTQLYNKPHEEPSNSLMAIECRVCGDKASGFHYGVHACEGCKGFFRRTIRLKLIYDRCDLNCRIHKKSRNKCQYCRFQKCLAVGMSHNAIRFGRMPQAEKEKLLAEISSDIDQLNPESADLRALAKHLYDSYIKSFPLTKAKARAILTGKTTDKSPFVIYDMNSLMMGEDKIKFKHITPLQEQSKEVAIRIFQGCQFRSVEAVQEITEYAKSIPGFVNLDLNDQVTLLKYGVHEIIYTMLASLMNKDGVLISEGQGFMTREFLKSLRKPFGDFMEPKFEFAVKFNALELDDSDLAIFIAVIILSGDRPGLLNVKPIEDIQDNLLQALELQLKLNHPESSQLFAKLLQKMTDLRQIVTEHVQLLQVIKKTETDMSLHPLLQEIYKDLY
Summary of the method: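 LanthaScreen TR-FRET competitive binding. Mix of 0.5 nM GST-tagged PPAR-γ LBD, 5 nM terbium anti-GST antibody and 5 nM Fluormone Pan-PPAR Green tracer, with compound at 50 µM and DMSO solvent control. Incubated 4 h in the dark. Read as the 520/495 nm emission ratio (counting 0.1 s, integration 20 µs). Mean + s.d., n = 3.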

Compound	Activity
CCCCCCCCC1OC(=O)c2c(OC)cccc21 (stereo not given)	inactive
CCCCCCCCC1(O)OC(=O)c2c(OCc3ccccc3)cccc21 (stereo not given)	inactive
CCCCCCCCOC(=O)c1cccc(O)c1C(=O)O	Active
CCCCCCCCC1(CCCCCCCC)OC(=O)c2cccc(O)c21	inactive
CCCCCCCCC1(O)OC(=O)c2cccc(O)c21 (stereo not given)	inactive
O=C1OC(=O)c2ccccc21	inactive
CCCCCCCCC1(O)OC(=O)c2c(O)cccc21 (stereo not given)	inactive
CCCCCCCCCC(=O)Oc1cccc2c1C(=O)OC2=O	inactive
CCCCCCCCC1OC(=O)c2cccc(O)c21 (stereo not given)	Active
CCCCCCCCC1(OCc2ccccc2)OC(=O)c2c(OCc3ccccc3)cccc21 (stereo not given)	inactive
CCCCCCCCOC(=O)c1cccc([N+](=O)[O-])c1C(=O)O	Active
O=C1OC(=O)c2c1cccc2[N+](=O)[O-]	inactive
CCCCCCCCC1(OC)OC(=O)c2c(OCc3ccccc3)cccc21 (stereo not given)	inactive
O=C1OC(=O)c2c(O)cccc21	Active
CCCCCCCCC1OC(=O)c2c(O)cccc21 (racemic)	Active
CCCCCCCCC1(CCCCCCCC)OC(=O)c2c(O)cccc21	inactive
CN(CCOc1ccc(CC2SC(=O)NC2=O)cc1)c1ccccn1 (stereo not given)	Active
